Test results from ChEMBL document CHEMBL3751707, “Silicon Incorporated Morpholine Antifungals: Design, Synthesis, and Biological Evaluation” (ACS Med Chem Lett, 2015).
Values after ≈ are worked out from the molar mass of the structure shown.

Experiments:
Candida tropicalis [1] = test: Antifungal activity against Candida tropicalis ATCC 750 after 72 hrs by broth microdilution method; assay type: functional; conditions: ATCC 750, 72 h
Summary of the method: (§1)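 CLSI broth microdilution against yeasts (M27-A3) and filamentous fungi (M38-A2). Read-outs: IC50 (concentration giving 50% growth inhibition), MIC, and MFC (minimum fungicidal concentration), all in μg/mL. Assay done twice in triplicate.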

Candida albicans [2] = test: Antifungal activity against Candida albicans ATCC 10231 after 72 hrs by broth microdilution method; assay type: functional; conditions: ATCC 10231, 72 h; summary of the method: as §1
Aspergillus niger [3] = test: Antifungal activity against Aspergillus niger ATCC 10578 after 48 hrs by broth microdilution method; assay type: functional, organism-based; conditions: ATCC 10578, 48 h; summary of the method: as §1
Candida albicans [4] = test: Antifungal activity against Candida albicans ATCC 10231 after 24 to 36 hrs by broth microdilution method; assay type: functional, organism-based; summary of the method: as §1
Candida albicans [5] = test: Antifungal activity against Candida albicans ATCC 24433 after 24 to 36 hrs by broth microdilution method; assay type: functional, organism-based; summary of the method: as §1
Candida tropicalis [6] = test: Antifungal activity against Candida tropicalis ATCC 750 after 24 to 36 hrs by broth microdilution method; assay type: functional, organism-based; summary of the method: as §1
[7] = Toxicity in human RBC assessed as hemolysis upto 128 ug/ml; assay type: cell-based; conditions: erythrocyte
Candida albicans [8] = test: Antifungal activity against Candida albicans ATCC 24433 after 72 hrs by broth microdilution method; assay type: functional; conditions: ATCC 24433, 72 h; summary of the method: as §1
[9] = Metabolic stability in human liver microsomes after 30 mins by LC-MS/MS analysis; assay type: ADME; conditions: read-out: Stability
Summary of the method: (§2)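 Test compounds were incubated 30 min with liver microsomes (human or mouse, per line), and values are reported as % metabolic stability after 30 min.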

[10] = Metabolic stability in mouse liver microsomes after 30 mins by LC-MS/MS analysis; assay type: ADME; conditions: read-out: Stability; summary of the method: as §2
Cryptococcus neoformans [11] = test: Antifungal activity against Cryptococcus neoformans ATCC 34664 after 24 to 36 hrs by broth microdilution method; assay type: functional, organism-based; summary of the method: as §1
Nakaseomyces glabratus [12] = test: Antifungal activity against Candida glabrata NCYC 388 after 72 hrs by broth microdilution method; assay type: functional; conditions: NCYC 388, 72 h; summary of the method: as §1
Aspergillus niger [13] = test: Antifungal activity against Aspergillus niger ATCC 10578 after 72 hrs by broth microdilution method; assay type: functional; conditions: ATCC 10578, 72 h; summary of the method: as §1
Nakaseomyces glabratus [14] = test: Antifungal activity against Candida glabrata NCYC 388 after 24 to 36 hrs by broth microdilution method; assay type: functional, organism-based; summary of the method: as §1
Cryptococcus neoformans [15] = test: Antifungal activity against Cryptococcus neoformans ATCC 34664 after 72 hrs by broth microdilution method; assay type: functional; conditions: ATCC 34664, 72 h; summary of the method: as §1

SMILES | MFC (Candida tropicalis [1]) [µg/mL] | MFC (Candida albicans [2]) [µg/mL] | IC50 (Aspergillus niger [3]) [µg/mL] | MIC (Aspergillus niger [3]) [µg/mL] | IC50 (Candida albicans [4]) [µg/mL] | MIC (Candida albicans [4]) [µg/mL] | IC50 (Candida albicans [5]) [µg/mL] | MIC (Candida albicans [5]) [µg/mL] | IC50 (Candida tropicalis [6]) [µg/mL] | MIC (Candida tropicalis [6]) [µg/mL] | Activity [7] | MFC (Candida albicans [8]) [µg/mL] | IC50 (Cryptococcus neoformans [11]) [µg/mL] | MIC (Cryptococcus neoformans [11]) [µg/mL] | MFC (Nakaseomyces glabratus [12]) [µg/mL] | MFC (Aspergillus niger [13]) [µg/mL] | IC50 (Nakaseomyces glabratus [14]) [µg/mL] | MIC (Nakaseomyces glabratus [14]) [µg/mL] | MFC (Cryptococcus neoformans [15]) [µg/mL] | further results
CC(Cc1ccc(C(C)(C)C)cc1)CN1CCCCC1 (stereo unspecified) [FENPROPIDIN] | 256 (≈ 936 µM) | 2 (≈ 7.31 µM) | 16 (≈ 58.5 µM) | 32 (≈ 117 µM) | 0.27 (≈ 0.987 µM) | 1 (≈ 3.66 µM) | 0.19 (≈ 0.695 µM) | 0.25 (≈ 0.914 µM) | 0.125 (≈ 0.457 µM) | 4 (≈ 14.6 µM) | Non-toxic | 0.5 (≈ 1.83 µM) | 0.22 (≈ 0.804 µM) | 1 (≈ 3.66 µM) | 16 (≈ 58.5 µM) | 128 (≈ 468 µM) | 0.1 (≈ 0.366 µM) | 0.5 (≈ 1.83 µM) | 32 (≈ 117 µM) | remaining at 0.5 h [9]: 34.4%; remaining at 0.5 h [10]: 1.1%
CC(Cc1ccc(C(C)(C)C)cc1)C(=O)N1CC[Si](C)(C)CC1 (stereo unspecified) | ≥ 256 | ≥ 256 | – | ≥ 256 | – | ≥ 256 | – | ≥ 256 | – | ≥ 256 | – | ≥ 256 | – | ≥ 256 | ≥ 256 | ≥ 256 | – | ≥ 256 | ≥ 256 | –
CC(Cc1ccc(C(C)(C)C)cc1)C(=O)NC[Si](C)(C)c1ccccc1 (stereo unspecified) | ≥ 256 | ≥ 256 | – | ≥ 256 | – | ≥ 256 | – | ≥ 256 | – | ≥ 256 | – | ≥ 256 | – | ≥ 256 | ≥ 256 | ≥ 256 | – | ≥ 256 | ≥ 256 | –
CC(Cc1ccc([Si](C)(C)C)cc1)CN1CCS(=O)(=O)CC1 (stereo unspecified) | ≥ 256 | ≥ 256 | – | ≥ 256 | – | ≥ 256 | – | ≥ 256 | – | ≥ 256 | – | ≥ 256 | – | ≥ 256 | ≥ 256 | ≥ 256 | – | ≥ 256 | ≥ 256 | –
CC(Cc1ccc(C(C)(C)C)cc1)CN1CC[Si](C)(C)CC1 (stereo unspecified) | 64 (≈ 202 µM) | 0.5 (≈ 1.57 µM) | 13.8 (≈ 43.5 µM) | 32 (≈ 101 µM) | 0.31 (≈ 0.976 µM) | 0.5 (≈ 1.57 µM) | 1.85 (≈ 5.83 µM) | 4 (≈ 12.6 µM) | 16 (≈ 50.4 µM) | 64 (≈ 202 µM) | Non-toxic | 8 (≈ 25.2 µM) | 0.875 (≈ 2.76 µM) | 2 (≈ 6.3 µM) | 8 (≈ 25.2 µM) | 64 (≈ 202 µM) | 1.52 (≈ 4.79 µM) | 4 (≈ 12.6 µM) | 4 (≈ 12.6 µM) | –
CC(Cc1ccc([Si](C)(C)C)cc1)CN1CCSCC1 (stereo unspecified) | > 256 | 2 (≈ 6.5 µM) | 1 (≈ 3.25 µM) | 2 (≈ 6.5 µM) | 0.5 (≈ 1.63 µM) | 1 (≈ 3.25 µM) | 0.245 (≈ 0.797 µM) | 1 (≈ 3.25 µM) | 0.25 (≈ 0.813 µM) | 2 (≈ 6.5 µM) | Non-toxic | 8 (≈ 26 µM) | 0.8 (≈ 2.6 µM) | 2 (≈ 6.5 µM) | 8 (≈ 26 µM) | > 256 | 0.25 (≈ 0.813 µM) | 0.5 (≈ 1.63 µM) | 64 (≈ 208 µM) | –
CC(Cc1ccc([Si](C)(C)C)cc1)CN1CCCC1 (stereo unspecified) | 128 (≈ 465 µM) | 2 (≈ 7.26 µM) | 50.1 (≈ 182 µM) | 64 (≈ 232 µM) | 0.31 (≈ 1.13 µM) | 0.5 (≈ 1.81 µM) | 0.97 (≈ 3.52 µM) | 2 (≈ 7.26 µM) | 2.76 (≈ 10 µM) | 16 (≈ 58.1 µM) | – | 8 (≈ 29 µM) | 0.25 (≈ 0.907 µM) | 1 (≈ 3.63 µM) | 32 (≈ 116 µM) | 256 (≈ 929 µM) | 0.319 (≈ 1.16 µM) | 1 (≈ 3.63 µM) | 4 (≈ 14.5 µM) | –
CCC(C)(C)c1ccc(CC(C)CN2CC[Si](C)(C)CC2)cc1 (stereo unspecified) | 256 (≈ 772 µM) | 64 (≈ 193 µM) | 0.16 (≈ 0.482 µM) | 0.5 (≈ 1.51 µM) | 0.28 (≈ 0.844 µM) | 0.5 (≈ 1.51 µM) | 1.68 (≈ 5.07 µM) | 4 (≈ 12.1 µM) | 13.8 (≈ 41.6 µM) | 64 (≈ 193 µM) | – | 16 (≈ 48.2 µM) | 1.4 (≈ 4.22 µM) | 2 (≈ 6.03 µM) | 4 (≈ 12.1 µM) | 64 (≈ 193 µM) | 1.47 (≈ 4.43 µM) | 4 (≈ 12.1 µM) | 4 (≈ 12.1 µM) | –
